The results in this text go back to ChEMBL document CHEMBL3352003, “Sulfonamides with Potent Inhibitory Action and Selectivity against the α-Carbonic Anhydrase from Vibrio cholerae” (ACS Med Chem Lett, 2014).

Usually Ki stands for a measure of affinity in units of concentration, obtained from inhibition or displacement.

The nature of the experiment: Inhibition of Vibrio cholerae cytosolic carbonic anhydrase by stopped flow CO2 hydration assay. A digest of the protocol:
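Stopped-flow measurement of the enzyme-catalysed CO2 hydration activity; inhibition is reported as KI (nM).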
Compound `CC(=O)NC(CCCCNC(=O)OC(C)(C)C)C(=O)Nc1cccc(S(N)(=O)=O)c1` (stereo unspecified) registered a Ki of 8.8 nM. In turn, `CC(C)(C)OC(=O)NCCCC(=O)NCc1ccc(S(N)(=O)=O)cc1` showed a Ki of 6.1 nM. To `CC(C)(C)OC(=O)NCCCC(=O)NCCc1ccc(S(N)(=O)=O)cc1` belongs 304 nM; to `NCCCC(=O)NCc1ccc(S(N)(=O)=O)cc1`, 65.3 nM; to `NCCCC(=O)NCCc1ccc(S(N)(=O)=O)cc1`, 77 nM. To `CC(C)(C)OC(=O)/N=C(\NCCCC(=O)NCc1ccc(S(N)(=O)=O)cc1)NC(=O)OC(C)(C)C` belongs 5.8 nM. To `CC(C)(C)OC(=O)/N=C(\NCCCC(=O)NCCc1ccc(S(N)(=O)=O)cc1)NC(=O)OC(C)(C)C` belongs 95.2 nM; to `N=C(N)NCCCC(=O)NCc1ccc(S(N)(=O)=O)cc1`, 6.4 nM. `N=C(N)NCCCC(=O)NCCc1ccc(S(N)(=O)=O)cc1` returned a Ki of 29.1 nM. To `CC(=O)NC(CCCCNC(=O)OC(C)(C)C)C(=O)NCc1ccc(S(N)(=O)=O)cc1` (stereo unspecified) belongs 8.9 nM; to `CC(=O)NC(CCCCNC(=O)OC(C)(C)C)C(=O)NCCc1ccc(S(N)(=O)=O)cc1` (stereo unspecified), 76.7 nM; to `CC(=O)NC(CCCCN)C(=O)NCc1ccc(S(N)(=O)=O)cc1` (stereo unspecified), 29.1 nM. To `CC(=O)NC(CCCCN)C(=O)NCCc1ccc(S(N)(=O)=O)cc1` (stereo unspecified) belongs 66.5 nM. To `CC(=O)NC(CCCCN/C(=N/C(=O)OC(C)(C)C)NC(=O)OC(C)(C)C)C(=O)NCc1ccc(S(N)(=O)=O)cc1` (stereo unspecified) belongs 9.1 nM; to `CC(=O)NC(CCCCN/C(=N/C(=O)OC(C)(C)C)NC(=O)OC(C)(C)C)C(=O)NCCc1ccc(S(N)(=O)=O)cc1` (stereo unspecified), 9.3 nM; to `CC(=O)NC(CCCCNC(=N)N)C(=O)NCc1ccc(S(N)(=O)=O)cc1` (stereo unspecified), 8.8 nM. As for `CC(=O)NC(CCCCNC(=N)N)C(=O)NCCc1ccc(S(N)(=O)=O)cc1` (stereo unspecified), affinity was put at a Ki of 36.8 nM.

`CC(C)(C)OC(=O)NCCCC(=O)Nc1cccc(S(N)(=O)=O)c1` had a Ki of 7.6 nM. To `CC(C)(C)OC(=O)NCCCC(=O)Nc1ccc(S(N)(=O)=O)cc1` belongs 6.9 nM; to `COC(=O)C(CCCCNC(=O)OCc1ccccc1)NC(=O)c1ccc(S(N)(=O)=O)cc1` (stereo unspecified), 6.2 nM; to `CC(=O)Nc1nnc(S(N)(=O)=O)s1` [ACETAZOLAMIDE], […].
